An excerpt weighted towards active compounds, which were near 2.1% of everything screened.
LMPTP inh – LMPTP (human) inhibition | actives 0.22% (n = 360,000) | inhibition, % at 20 µM | AID 651560 | recombinant LMPTP-A, OMFP fluorogenic substrate, fluorescence intensity;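 active = compounds that cut the enzyme signal by at least half of the control window in the single-dose screen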;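 also: plate controls were DMSO wells with enzyme plus substrate for no effect and substrate without enzyme for full effect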
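Test system: LMPTP-A phosphatase enzyme; input: 0.625 nM LMPTP-A final; reagent: OMFP substrate, 400 µM final; compound dosing: 20 µM single dose, 3% DMSO; incubation: 50 min dark incubation at room temperature; measured by: endpoint fluorescence intensity from OMFP dephosphorylation; measure: % inhibition relative to no-enzyme and uninhibited control wells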
Scp1 inh – blocks human Scp-1 phosphatase activity; Recombinant Scp1, phosphopeptide, malachite green phosphate absorbance; inhibition, % at 20 µM; actives 0.88% (n = 340,000);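 active = inhibition above about 50% at 20 µM, limit read from the data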;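 also: plate controls were DMSO wells with enzyme for no effect and wells lacking enzyme for full effect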
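Test system: SCP-1 phosphatase catalytic domain, residues 76-261; measured by: colorimetric phosphate reagent with accelerator and stabiliser, absorbance at 630 nm; timing: enzyme reaction 45 min at room temperature, colour 5 min, stabilisation 30 min; also added: Phosphorylated 17-residue peptide substrate; compound dosing: one concentration, 20 µM, with 1.0% DMSO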
SUMO1-SIM PPI – alters human SUMO1 binding to SIM partners; actives 0.33% (n = 360,000); SUMO1 binding to a labelled peptide, TR-FRET, 1 h; inhibition, % at 20 µM; P63165; in the data active = inhibition above about 37%
DNMT1 inh – DNMT1 (human) enzyme inhibition; DNMT1 molecular beacon, Hinp1I cleavage, fluorescence; inhibition (reported as % activation of signal), % at 10 µM; P26358; actives 0.83% (n = 360,000); in the data active = inhibition above about 50%
GRK2 inh – human GRK2 inhibition via aptamer displacement; bead flow cytometry, FAM-aptamer displacement from GRK2; inhibition of aptamer binding, % at 10 µM; actives 0.59% (n = 330,000); AID 488847;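 active = inhibition of aptamer binding above 40%, roughly 3 SD of noise, on plates passing a quality check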;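 also: median bead fluorescence of bound FAM aptamer so fluorescent compounds give negative values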
Target sequence (P25098 whole entry, looked up): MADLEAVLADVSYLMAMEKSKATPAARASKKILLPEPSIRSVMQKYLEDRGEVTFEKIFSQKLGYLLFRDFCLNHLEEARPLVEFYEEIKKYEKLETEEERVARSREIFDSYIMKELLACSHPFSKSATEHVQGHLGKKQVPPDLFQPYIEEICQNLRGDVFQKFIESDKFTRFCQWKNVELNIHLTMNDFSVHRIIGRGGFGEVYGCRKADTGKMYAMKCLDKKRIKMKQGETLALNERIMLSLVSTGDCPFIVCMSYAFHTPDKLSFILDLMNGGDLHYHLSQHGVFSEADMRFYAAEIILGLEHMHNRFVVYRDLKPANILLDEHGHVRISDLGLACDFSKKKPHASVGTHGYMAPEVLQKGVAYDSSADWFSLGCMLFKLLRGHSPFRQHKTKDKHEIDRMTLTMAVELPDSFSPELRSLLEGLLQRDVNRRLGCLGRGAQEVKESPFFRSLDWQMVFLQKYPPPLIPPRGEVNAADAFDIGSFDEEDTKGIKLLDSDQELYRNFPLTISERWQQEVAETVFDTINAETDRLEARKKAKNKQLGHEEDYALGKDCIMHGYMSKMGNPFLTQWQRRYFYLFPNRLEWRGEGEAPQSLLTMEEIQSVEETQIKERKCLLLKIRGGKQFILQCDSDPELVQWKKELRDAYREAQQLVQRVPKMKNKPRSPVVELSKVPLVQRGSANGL
STEP block – STEP (human) phosphatase inhibition | recombinant STEP, OMFP fluorogenic substrate, fluorescence | inhibition, % at 20 µM | actives 0.25% (n = 360,000);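 active = inhibition at 20 µM, scaled per plate between control wells, above about 37%, limit read from the data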;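 also: 0% = DMSO with enzyme and substrate and 100% = substrate only without enzyme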
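medium = Bis-Tris buffer pH 6.0, 2.5 mM DTT, 0.005% Tween 20 | test system = STEP (striatal-enriched tyrosine phosphatase) enzyme, cell-free | measure = normalized % inhibition | compound dosing = 20 µM, 1% DMSO | also added = 25 µM OMFP | schedule = reaction 20 min, ambient temperature | measured by = fluorescence read at 480 nm ex / 540 nm em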
Scp-1 conf – Scp-1 (human) inhibition, single-dose confirmed | shares compounds with Scp1 inh | recombinant SCP-1 catalytic domain, phosphate release, malachite green absorbance | inhibition, % at 20 µM | actives 61% (n = 2,500);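 also: plate controls were DMSO with enzyme for no effect and buffer wells lacking enzyme for full effect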
MG interference – counter-screen for Scp-1 inhibitors: colorimetric interference; shares compounds with Scp1 inh; Colorimetric interference counterscreen, malachite green absorbance 630 nm; apparent inhibition (interference), % at 20 µM; 2,500 tested, under 10 active; AID 540313;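 also: compounds added after enzyme reaction finished so only phosphate colour detection is probed; plate controls were DMSO wells with completed Scp-1 reaction for no effect and substrate wells lacking enzyme for full effect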
Scp1 DSF – Scp-1 (human) binding by thermal shift. shares compounds with Scp1 inh. Recombinant SCP1, Sypro Orange thermal shift Tm. thermal shift relative to vanadate control, % at 40 µM. actives 25% (n = 1,500);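 active = substances whose mean melting-temperature shift, as a percentage of the reference inhibitor's shift, reaches about 5.3%, limit read from the data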;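 also: 0% = Tm of DMSO wells and 100% = Tm with sodium orthovanadate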
Starred values were filed as active, the others as inactive; x = no result given.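 The calls were made as follows, unless noted: active = inhibition of at least 30% at 20 µM; inactive = the rest.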

SMILES	LMPTP inh	Scp1 inh	SUMO1-SIM PPI	DNMT1 inh	GRK2 inh	STEP block	Scp-1 conf	MG interference	others
Cc1sc(NC(=O)Cn2nc(C(F)(F)F)cc2C)c(C(=O)OC(C)C)c1C	3	63*	-2	-1	0	1	-18	-17
O=C1NC(=S)SC1=Cc1cccs1	0	53*	-9	-1	x	1	-2	-12
CCC[N+]1(CC#CC2(O)CCCCC2)CCOCC1	-1	59*	-2	3	0	-3	77*	-22	Scp1 DSF=-6
Cc1cc(C)cc(C(O)c2ncc(-c3ccccc3Cl)[nH]2)c1 (stereo not given)	2	x	5	1	x	-1	x	x
COc1ccccc1NC(=O)/C(N=Nc1ccc(C)c(S(=O)(=O)Nc2ccccc2Cl)c1)=C(\C)O	1	50*	2	-6	0	0	-25	-28
CC(=O)NC(CC(=O)OCC(=O)c1ccc(NC(=O)CC(C)C)cc1)c1ccccc1 (stereo not given)	3	52*	1	18	0	8	60*	-8	Scp1 DSF=-4
O=C(O)c1cccc(NC(=O)c2cn(-c3ccccc3)nc2-c2cc3ccccc3o2)c1	56*	58*	14	-6	0	7	80*	-13	Scp1 DSF=4
O=C(Nc1ccc2c(c1)C(=O)NC2=O)c1ccc(Cl)s1	5	85*	-7	3	3	22	-2	-15
O=C(Nc1ccc(S(=O)(=O)Nc2nccs2)cc1)c1nn(-c2ccccc2)ccc1=O	48	75*	10	43	10	7	71*	-16	Scp1 DSF=6.8*
CCc1nnc(NC(=O)CSc2ccc(-c3ccc(F)cc3)nn2)s1	x	x	x	x	0	x	x	x
COc1cc(-c2nnc(COC(=O)c3cc(C)no3)o2)cc(OC)c1OC	-1	-5	5	-3	2	1	x	x
C[C@H](CO)N1C[C@H](C)[C@@H](CN(C)Cc2ccc(Cl)c(Cl)c2)Oc2c(NC(=O)c3ccncc3)cccc2C1=O	-1	54*	6	4	1	3	-10	-11
CC(C)OC(=O)c1c(N)n(CCCN2CCOCC2)c2nc3ccccc3nc12	1	17	-7	-4	1	0	x	x
CCOC(=O)c1nn(-c2ccc(C)cc2)c(=O)cc1OCC(=O)Nc1cccc(OC)c1	0	-6	4	1	1	-1	x	x
COc1ccccc1NC(=O)CCCCCN1C(=O)c2cccc([N+](=O)[O-])c2C1=O	0	-5	-35	-1	1	0	x	x
Cc1c(C(=O)O)sc2nc(/C=C/c3cccc(F)c3)[nH]c(=O)c12	0	81*	-8	4	1	7	21	-5
CCC(C(=O)Nc1c(C)cccc1C)n1c(-c2ccc(-c3ccccc3)cc2)nc2ccccc21 (stereo not given)	6	x	-2	x	x	x	x	x
O=C(c1cc2nc(-c3ccc(F)cc3)cc(C(F)(F)F)n2n1)N1CCOCC1	-3	53*	-3	-1	0	-2	-14	-9
CCOCc1cnc(C)nc1NCC(=O)c1c(C)n(C)c2ccc(OC)cc12	0	51*	1	1	x	-4	1	-6
COc1ccc(S(=O)(=O)N2CCCC2)cc1C(C)C	0	53*	-3	-1	1	-1	-10	-14
C[C@@H]1CN([C@H](C)CO)C(=O)CCCn2nncc2CO[C@H]1CN(C)Cc1cccnc1	-5	x	-2	1	x	2	x	x
O=C1NC(=O)/C(=C/c2ccco2)N1	-1	-6	-16	5	0	-2	x	x
COc1ccc(NC(=O)C2(C)CCCN(C(C)C)C2)cc1OC (stereo not given)	-1	x	5	-1	x	1	x	x
Cc1nnc(N/N=C/c2ccc(-c3ccc(Br)cc3)o2)n1N	-1	-6	-18	-6	2	2	x	x
Nc1ccccc1/C=C/c1ccccc1N	-4	-10	-10	-3	x	0	x	x
SMILES	LMPTP inh	Scp1 inh	SUMO1-SIM PPI	DNMT1 inh	GRK2 inh	STEP block	Scp-1 conf	MG interference	others
CCCc1nc2sc3c(SCC(=O)NCc4ccco4)ncnc3c2c2c1CCC2	4	82*	7	91*	5	21	59*	-18	Scp1 DSF=2
CC(C)(CN1CCCN(CC(C)(C)C(=O)O)C1=O)C(=O)O	-2	x	0	2	x	1	x	x
COCCCN(C(=O)c1cc(-c2ccco2)nc2ccccc12)c1c(N)n(Cc2ccccc2)c(=O)[nH]c1=O	11	64*	-4	30	0	-1	47*	-10	Scp1 DSF=5.4*
CC(/C=C/c1ccco1)=N\NC(=O)c1cccnc1	0	55*	-6	-6	0	-2	33*	-11	Scp1 DSF=-16
COc1ccc(CCC(=O)O)c(O)c1	2	53*	2	4	0	-1	46*	-6	Scp1 DSF=-3
O=C(NNC(=O)c1cccs1)c1ccc(Cl)c(S(=O)(=O)N2CCCC2)c1	-1	-1	5	-5	0	-2	x	x
CCC(C)C(CO)NCCCn1cnc2c(OC)ncnc21 (stereo not given)	-1	x	-4	0	x	0	x	x
NS(=O)(=O)c1ccc(CNC(=O)Cc2ccc(S(=O)(=O)N3CCOCC3)s2)cc1	0	-7	-4	-1	0	-2	x	x
CC1CCN(C(=O)CCc2ccc(S(=O)(=O)NC(C)C)cc2)CC1	-1	67*	-2	-1	0	-3	-23	-21
CCOC(=O)N1CCN(c2ccc(S(=O)(=O)N3CCOCC3)cn2)CC1	-1	80*	-2	1	0	4	-12	-16
